The test system of assay [1] is P. aeruginosa PAK mexAB-oprM, EDDHA, OD600 growth, 28 h. Description: growth delay of efflux-deficient P. aeruginosa under iron chelation, dose response, PAK mexAB-OprM pump mutant, OD600, dry powder, set 2 (AID 624104). The procedure, abridged: (§1)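 Compound: series, final 15 nM to 100 µM / Test system: overnight bacterial culture diluted to OD600 0.05 as inoculum / Times: 28 h at 30 °C / Medium: succinate M9 medium, pH 7.0, containing 2 µM EDDHA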

Test in assay [2]: as above
The note with it: P. aeruginosa PAK mexAB-oprM, EDDHA, OD600 growth, 28 h; at 100 µM (top of the series). The gist of the method:
as §1

The source made the active and inactive calls.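 How the source made its calls: active means fitted curve reaches a 35% growth drop -35 below twice the top tested dose; inactive means activity in the wrong direction, or the rest.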

In the case of `N#Cc1cccc(C(C#N)c2ccc(F)cc2)n1` (configuration not stated), the AC35 in assay [1] is 8.88 µM.
As for `CCCCC(C#N)c1ccc(Cl)cn1` (configuration not stated), in assay [1], the AC35 was 42.3 µM.
In the case of `N#CC(c1ccc(F)cc1)c1cccc(C(F)(F)F)n1` (configuration not stated), the AC35 in assay [1] is 0.839 µM.
As to `N#CC(c1cccc(C(F)(F)F)n1)c1ccc(Cl)cc1F` (configuration not stated), the AC35 in assay [1] is 2.45 µM.
Regarding `CCCCC(C#N)c1ccc(F)cn1` (configuration not stated), in assay [1], the AC35 is 18.7 µM.
Turning to `COCCOCCC(C#N)c1ccc(F)cc1` (configuration not stated), the AC35 in assay [1] was 5.24 µM.
On to `CCCCC(c1ccc(Cl)cc1)c1nn[nH]n1` (configuration not stated), for which, in assay [1], the AC35 was 25.2 µM.
Same read-out and setting: then `COCCC(C#N)c1ccc(F)cc1` (configuration not stated), with 28.3 µM; and `N#CC(c1ccc(Cl)cc1)c1ccccn1` (configuration not stated), with 5.72 µM.
As to `COCCC(C#N)c1ccc(Cl)cc1` (configuration not stated), the AC35 in assay [1] is 40.2 µM.
As for `N#CC(c1ccc(C(F)(F)F)c(Cl)n1)c1ccccc1OC(F)(F)F` (configuration not stated), in assay [2], the activity change, negative = growth inhibition was -25.9% (inactive).
`CN(C)CCCC(C#N)c1ccc(F)cc1` (configuration not stated): the AC35 in assay [1] was 6.4 µM.
Regarding `N#CC(c1ccc(Cl)cc1)c1cccc(C(F)(F)F)n1` (configuration not stated), the AC35 in assay [1] is 1.45 µM.
In the case of `CCCCC(C#N)c1ccc(F)cc1` (configuration not stated), in assay [1], the AC35 is 33.5 µM.
For the compound `N#CC1c2ccc(Cl)cc2CCc2cccnc21` (configuration not stated), the AC35 in assay [1] is 32.8 µM.
Turning to `N#CC(c1cccc(Cl)n1)c1ccc(Cl)cc1F` (configuration not stated), the AC35 in assay [1] was 1.52 µM.
With `N#CC(c1ccc(F)cc1)c1cccc(Cl)n1` (configuration not stated), the AC35 in assay [1] is 2.09 µM.
Consider `CN(C)CCCC(C#N)c1ccc(Cl)cc1` (configuration not stated), for which, in assay [2], the activity change, negative = growth inhibition was -0.114% (inactive).
On the same count and under the same terms, then `Clc1ccc(C(c2cccc(Cl)n2)c2nn[nH]n2)cc1` (configuration not stated), with 11.2% (inactive).
With `N#CC(c1ccc(Cl)cc1)c1cccc(Cl)n1` (configuration not stated), the AC35 in assay [1] was 1.97 µM.
For the compound `N#CC(c1ccc(Cl)cc1)c1ncccc1Cl` (configuration not stated), the AC35 in assay [1] was 0.923 µM.
As for `COCCOCCC(C#N)c1ccc(Cl)cc1` (configuration not stated), in assay [2], the activity change, negative = growth inhibition was -10% (inactive).

(Values after PubChem BioAssay AID624104 (Broad Institute, 2012).)
